Measurements from ChEMBL document CHEMBL1926528, “Formulating a new basis for the treatment against botulinum neurotoxin intoxication: 3,4-Diaminopyridine prodrug design and characterization” (Bioorg Med Chem, 2011).

Experiments:
Acetylcholinesterase [1] = biological target: T1, Acetylcholinesterase (Electrophorus electricus, UniProt O42275); assay: Inhibition of Electrophorus electricus Type V-S acetylcholinesterase using […] as substrate by spectrophotometric Ellman's assay
Procedure, shortened: (§1)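 Ellman method at 37°C in 100 mM sodium phosphate pH 8.0 with 360 µM DTNB. Substrate was 100 µM acetylthiocholine iodide for eel AChE or butyrylthiocholine iodide for equine BChE, each reconstituted in 1% gelatin buffer. Prodrug ranged 500 µM to 2 µM. Reaction started with 0.5 U enzyme; linear rates read at 412 nm. IC50 and Ki came from non-linear regression, with Ki from varied inhibitor and substrate concentrations.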

Acetylcholinesterase [2] = biological target: T1, Acetylcholinesterase; assay: Prodrug activation assessed as Electrophorus electricus Type V-S acetylcholinesterase mediated 3,4-diaminopyridine release measured 3 hrs post enzymatic hydrolysis by reverse phase HPLC
Procedure, shortened: (§2)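 Prodrug at 500 µM was incubated with 1.0 U eel AChE or equine BChE in 100 mM sodium phosphate pH 8.0 for 3 h at 37°C. Reaction was quenched with glacial acetic acid. Released 3,4-DAP was measured by C18 reverse-phase HPLC (TFA water/acetonitrile gradient, 254 and 320 nm) and quantified from peak area against authentic standards.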

Butyrylcholinesterase [3] = biological target: T2, Butyrylcholinesterase (Equus caballus, UniProt Q9N1N9); assay: Prodrug activation assessed as equine serum BChE-mediated 3,4-diaminopyridine release measured 3 hrs post enzymatic hydrolysis by reverse phase HPLC; details: horse; procedure, shortened: as §2
T2 sequence (Q9N1N9 whole entry): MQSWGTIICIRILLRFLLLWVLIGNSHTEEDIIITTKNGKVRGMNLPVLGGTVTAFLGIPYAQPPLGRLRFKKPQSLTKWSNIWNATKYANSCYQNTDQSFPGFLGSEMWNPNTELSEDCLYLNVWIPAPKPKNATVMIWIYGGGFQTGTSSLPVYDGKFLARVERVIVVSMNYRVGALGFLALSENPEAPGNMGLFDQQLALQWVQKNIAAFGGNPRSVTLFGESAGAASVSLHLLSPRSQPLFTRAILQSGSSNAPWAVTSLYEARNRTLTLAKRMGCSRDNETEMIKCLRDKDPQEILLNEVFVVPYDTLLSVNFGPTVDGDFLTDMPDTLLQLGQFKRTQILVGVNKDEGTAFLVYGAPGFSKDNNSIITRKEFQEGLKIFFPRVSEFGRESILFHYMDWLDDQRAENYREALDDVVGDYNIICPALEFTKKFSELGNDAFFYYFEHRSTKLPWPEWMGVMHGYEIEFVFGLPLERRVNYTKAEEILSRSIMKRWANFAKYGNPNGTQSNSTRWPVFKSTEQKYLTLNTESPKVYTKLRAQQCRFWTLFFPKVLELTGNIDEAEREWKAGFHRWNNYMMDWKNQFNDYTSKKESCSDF

Butyrylcholinesterase [4] = biological target: T2, Butyrylcholinesterase; assay: Inhibition of equine serum BChE using butyrylthiocholine iodide as a substrate by spectrophotometric Ellman's assay; procedure, shortened: as §1
Serum = assay: Half life mouse serum by reverse phase HPLC; assay type: ADME, cell-free
Procedure, shortened: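 15 µl of 10 mM prodrug stock went into 85 µL mouse serum from clotted blood, pre-warmed to 37°C. Samples were taken at 0–120 min and extracted with cold acetonitrile; proteins were removed by centrifugation. Breakdown product 3,4-DAP was followed by reverse-phase HPLC. Half-life was calculated from 1-hour endpoint samples.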

[5] = Half life in iv dosed mouse; assay type: ADME, organism-based; details: in vivo

T1 sequence (O42275 whole entry): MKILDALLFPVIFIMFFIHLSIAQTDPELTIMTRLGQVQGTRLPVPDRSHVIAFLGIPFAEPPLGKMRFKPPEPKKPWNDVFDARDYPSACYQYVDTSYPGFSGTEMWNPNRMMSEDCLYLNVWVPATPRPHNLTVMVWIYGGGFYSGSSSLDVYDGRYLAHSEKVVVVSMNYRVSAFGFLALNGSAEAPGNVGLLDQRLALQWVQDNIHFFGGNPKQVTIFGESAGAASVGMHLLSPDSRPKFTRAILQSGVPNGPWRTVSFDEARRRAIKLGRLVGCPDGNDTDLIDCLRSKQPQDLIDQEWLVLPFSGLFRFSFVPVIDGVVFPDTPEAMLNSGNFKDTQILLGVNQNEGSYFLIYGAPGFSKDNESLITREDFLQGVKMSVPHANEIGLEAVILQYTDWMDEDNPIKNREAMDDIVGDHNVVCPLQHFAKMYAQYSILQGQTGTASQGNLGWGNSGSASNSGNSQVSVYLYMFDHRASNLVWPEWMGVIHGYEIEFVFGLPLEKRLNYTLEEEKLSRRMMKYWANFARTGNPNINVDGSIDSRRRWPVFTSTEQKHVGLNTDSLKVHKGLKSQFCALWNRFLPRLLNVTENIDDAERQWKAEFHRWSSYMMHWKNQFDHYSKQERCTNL

Compound	IC50 (Acetylcholinesterase [1]) [µM]	Ki (Acetylcholinesterase [1]) [µM]	Drug metabolism (Acetylcholinesterase [2]) [µM]	Drug metabolism (Butyrylcholinesterase [3]) [µM]	IC50 (Butyrylcholinesterase [4]) [µM]	Ki (Butyrylcholinesterase [4]) [µM]	t1/2 (Serum) [min]	half-life [5] [min]
CC(=O)Oc1ccc(COC(=O)Nc2ccncc2N)cc1	49.4	10.9	0	0	10.6	1.6		
CCC(=O)Oc1ccc(COC(=O)Nc2ccncc2N)cc1	5.2	5.7	145	82	129	25	1.2	
CCCC(=O)Oc1ccc(COC(=O)Nc2ccncc2N)cc1	48.8	12.1	10	71	111	14.4		
CC(C)C(=O)Oc1ccc(COC(=O)Nc2ccncc2N)cc1	8.5	3.9	105	82	122	42	1.9	
CC(C)CC(=O)Oc1ccc(COC(=O)Nc2ccncc2N)cc1	11.9	55.4	12	83	87.7	38.4		
Nc1cnccc1NC(=O)OCc1ccc(OC(=O)C2CCCC2)cc1	11.6	6.8	34	79	77.5	37.2		
Nc1cnccc1NC(=O)OCc1ccc(OC(=O)c2ccccc2)cc1	167		1	0	392			
COc1cccc(C(=O)Oc2ccc(COC(=O)Nc3ccncc3N)cc2)c1	163		2	0	61.7			
Nc1cnccc1NC(=O)OCc1ccc(OC(=O)Cc2ccccc2)cc1	136		0	0	32.2	30.7		
CC(C)C(=O)OCc1ccccc1COC(=O)Nc1ccncc1N	496		29	5	> 500			
CC(C)C(=O)OCCOC(=O)Nc1ccncc1N	25.9	> 500	0	4	61.9	> 500		
COC(=O)Nc1cnccc1N	> 500		0	0	> 500			
COC(=O)Nc1ccncc1NC(=O)OC	36.3	> 500	0	0	417	> 500		
COC(=O)Nc1ccncc1N	45.6		0	0	491			
CC(=O)Nc1ccncc1N	61.3	32.5	0	0	> 500	173		
CC(=O)Nc1ccncc1NC(C)=O	34.2		0	0	404			
Nc1cnccc1NC(=O)c1ccccc1	> 500		0	0	> 500			
Nc1cnccc1NC(=O)C1CCCC1	> 500		4	8	> 500			
CC(C)OC(=O)CCC(=O)Nc1ccncc1N	88.3	3.2	3.4	5.8	97.4	62	165	
Nc1cncc(N)c1N								18.6
C#CC[n+]1ccc(N)c(N)c1								72
